According to ChEMBL document CHEMBL4402581, “Monohydrazone Based G-Quadruplex Selective Ligands Induce DNA Damage and Genome Instability in Human Cancer Cells” (J Med Chem, 2020):
The source made the active and inactive calls. No cut-off for these calls is given here.

Columns and labels:
Quadruplex DNA [1] = experiment: Stabilization of human Tel23 G4 quadruplex DNA assessed as change in melting temperature at 10 mol.equiv by circular dichroism melting assay; assay type: nucleic-acid assay
How it was run: (§1)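 CD melting from 20 to 100 °C at 1 °C/min, monitored at 264 nm (c-Kit1, c-Kit2, c-Myc, Tel23-p), 287 nm (Tel23-h) or 280 nm (hairpin). Ligand was at 10 mol equiv with folded DNA (15 μM G4, 30 μM hairpin). ΔTm is Tm with ligand minus Tm without, from curve fits, averaged over triplicates.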

Quadruplex DNA [2] = experiment: Binding affinity at FAM/TAMRA-tagged parallel Tel21 G4 quadruplex DNA assessed as melting temperature at 2 uM by FRET melting assay (reference value: 55.4 +/- 0.2 degreeC); assay type: nucleic-acid assay
How it was run: (§2)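 Dual FAM/TAMRA-labelled oligos (0.2 μM) in 20 mM K phosphate pH 7.0 with 5 mM KCl, annealed 90 °C 5 min, slow-cooled overnight, held 4 °C 24 h. The Tel21 parallel form was annealed at high DNA concentration. Ligand 2 μM. Unlabelled ds12 duplex competitor at 0, 5 or 10 μM final. Tm was read from FRET melting curves.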

Quadruplex DNA [3] = experiment: Stabilization of G4 quadruplex DNA in human U2OS cells assessed as change in size of BG4 foci at 2 uM incubated for 24 hrs by immunofluorescence microscopy; assay type: cell-based
Quadruplex DNA [4] = experiment: Stabilization of c-Kit2 G4 quadruplex DNA assessed as change in melting temperature at 10 mol.equiv by circular dichroism melting assay; assay type: nucleic-acid assay; how it was run: as §1
Quadruplex DNA [5] = experiment: Effect on parallel Tel23 G4 quadruplex DNA architecture at 10 mol.equiv by circular dichroism spectral analysis; assay type: nucleic-acid assay
How it was run: (§3)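 CD spectra of 15 μM G4s or 30 μM hairpin in 20 mM K phosphate pH 7.0 with 5 mM KCl, after annealing. Recorded at 20 °C over 230–360 nm, three scans averaged, buffer baseline subtracted. Ligand was added at 10 mol equiv to the folded DNA from a 10 mM DMSO stock.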

U2OS [6] = experiment: Cytotoxicity against human U2OS cells assessed as reduction in cell viability incubated for 1 hr followed by 48 hrs of recovery in drug free medium by MTT assay; assay type: functional, cell-based
How it was run: (§4)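 Cells grown in DMEM with 10% FBS and 1% glutamine at 37 °C, 5% CO2, and seeded 25 × 10^4 per well. Treatment began 24 h after seeding and lasted 1 or 24 h, followed by 48 h in drug-free medium. MTT was added for 1 h at 37 °C, then DMSO solubilization and absorbance at 595 nm. IC50 came from linear regression; two independent experiments, each in triplicate.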

Quadruplex DNA [7] = experiment: Displacement of Thiazole orange from parallel Tel23 G4 quadruplex DNA incubated for 3 mins by spectrofluorimetry relative to control; assay type: nucleic-acid assay
How it was run: (§5)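 Pre-folded DNA (0.25 μM) in K phosphate/KCl buffer was mixed with thiazole orange: 0.50 μM for G4s, 0.75 μM for duplex. Ligand was added stepwise from 0.5 to 10 equiv, with 3 min equilibration at 20 °C after each addition. Excitation 495 nm; emission read at 543 nm. Displacement % = 100 − (F/F0 × 100). DC50 is the concentration giving 50% displacement.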

U2OS [8] = experiment: Cytotoxicity against human U2OS cells assessed as reduction in cell viability incubated for 24 hrs followed by 48 hrs of recovery in drug-free medium by MTT assay; assay type: functional, cell-based; how it was run: as §4
U2OS [9] = experiment: Induction of DNA damage in human U2OS cells assessed as increase in gammaH2AX phosphorylation at S139 at 10 uM incubated for 4 hrs by immunofluorescence microscopy; assay type: functional, cell-based
How it was run: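 U2OS cells were treated with 10 μM for 4 h, pre-extracted 3 min with CSK buffer containing 0.5% Triton X-100, and fixed in 2% paraformaldehyde. Co-stained 1 h for 53BP1 and γH2AX, with DAPI counterstain. Foci were counted per nucleus and normalized to the untreated mean, across three biological replicates.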

HeLa [10] = experiment: Cytotoxicity against human HeLa cells assessed as reduction in cell viability incubated for 1 hr followed by 48 hrs of recovery in drug free medium by MTT assay; assay type: functional, cell-based; how it was run: as §4
Quadruplex DNA [11] = experiment: Stabilization of G4 quadruplex DNA in human U2OS cells assessed as colocalization of TRF2/[…] foci at 2 uM incubated for 24 hrs by immunofluorescence microscopy (reference value: 18.4 +/- 2.81%); assay type: cell-based
Quadruplex DNA [12] = experiment: Effect on c-Myc G4 quadruplex DNA architecture at 10 mol.equiv by circular dichroism spectral analysis; assay type: nucleic-acid assay; how it was run: as §3
Quadruplex DNA [13] = experiment: Displacement of Thiazole orange from c-Kit2 G4 quadruplex DNA incubated for 3 mins by spectrofluorimetry; assay type: nucleic-acid assay; how it was run: as §5
Quadruplex DNA [14] = experiment: Binding affinity at FAM/TAMRA-tagged parallel Tel21 G4 quadruplex DNA assessed as melting temperature at 2 uM in presence of 25 fold excess duplex DNA by FRET melting assay (reference value: 55.4 +/- 0.2 degreeC); assay type: nucleic-acid assay; how it was run: as §2
Quadruplex DNA [15] = experiment: Binding affinity at FAM/TAMRA-tagged c-Kit2 G4 quadruplex DNA assessed as melting temperature at 2 uM by FRET melting assay (reference value: 69.7 +/- 0.3 degreeC); assay type: nucleic-acid assay; how it was run: as §2
Quadruplex DNA [16] = experiment: Displacement of Thiazole orange from parallel Tel23 G4 quadruplex DNA incubated for 3 mins by spectrofluorimetry; assay type: nucleic-acid assay; how it was run: as §5
Quadruplex DNA [17] = experiment: Effect on human Tel23 G4 quadruplex DNA architecture at 10 mol.equiv by circular dichroism spectral analysis; assay type: nucleic-acid assay; how it was run: as §3
Quadruplex DNA [18] = experiment: Stabilization of c-Myc G4 quadruplex DNA assessed as change in melting temperature at 10 mol.equiv by circular dichroism melting assay; assay type: nucleic-acid assay; how it was run: as §1
Quadruplex DNA [19] = experiment: Binding affinity at FAM/TAMRA-tagged c-Kit2 G4 quadruplex DNA assessed as melting temperature at 2 uM in presence of 25 fold excess duplex DNA by FRET melting assay (reference value: 69.7 +/- 0.3 degreeC); assay type: nucleic-acid assay; how it was run: as §2
[20] = Stabilization of hairpin-duplex DNA assessed as change in melting temperature at 10 mol.equiv by circular dichroism melting assay; how it was run: as §1
[21] = Displacement of Thiazole orange from hairpin duplex DNA incubated for 3 mins by spectrofluorimetry; how it was run: as §5
Quadruplex DNA [22] = experiment: Binding affinity at FAM/TAMRA-tagged c-Kit2 G4 quadruplex DNA assessed as melting temperature at 2 uM in presence of 50 fold excess duplex DNA by FRET melting assay (reference value: 69.7 +/- 0.3 degreeC); assay type: nucleic-acid assay; how it was run: as §2
HeLa [23] = experiment: Cytotoxicity against human HeLa cells assessed as reduction in cell viability incubated for 24 hrs followed by 48 hrs of recovery in drug free medium by MTT assay; assay type: functional, cell-based; how it was run: as §4
Quadruplex DNA [24] = experiment: Stabilization of G4 quadruplex DNA in human U2OS cells assessed as increase in number of G4 foci at 2 uM incubated for 24 hrs by immunofluorescence microscopy; assay type: cell-based
Quadruplex DNA [25] = experiment: Binding affinity at FAM/TAMRA-tagged parallel Tel21 G4 quadruplex DNA assessed as melting temperature at 2 uM in presence of 50 fold excess duplex DNA by FRET melting assay (reference value: 55.4 +/- 0.2 degreeC); assay type: nucleic-acid assay; how it was run: as §2
[26] = Effect on hairpin-duplex DNA architecture at 10 mol.equiv by circular dichroism spectral analysis; how it was run: as §3
Quadruplex DNA [27] = experiment: Stabilization of G4 quadruplex DNA in human U2OS cells assessed as TRF2 foci per cell at 2 uM incubated for 24 hrs by immunofluorescence microscopy (reference value: 15.8 +/- 2.6%); assay type: cell-based

ΔTm (Quadruplex DNA [1]): < 2 °C
Tm (Quadruplex DNA [2]): 68.6 °C
Activity (Quadruplex DNA [4]): Active
Activity (Quadruplex DNA [5]): inactive
inhibition (Quadruplex DNA [7]): 80%
Activity (Quadruplex DNA [12]): inactive
DC50 (Quadruplex DNA [13]): 7.8 µM
Tm (Quadruplex DNA [14]): 67.7 °C
Tm (Quadruplex DNA [15]): 77.9 °C
DC50 (Quadruplex DNA [16]): 0.48 µM
Activity (Quadruplex DNA [17]): inactive
Activity (Quadruplex DNA [18]): Active
Tm (Quadruplex DNA [19]): 76.4 °C
Activity [20]: Active
DC50 [21]: 8.57 µM
Tm (Quadruplex DNA [22]): 76.5 °C
Tm (Quadruplex DNA [25]): 68.1 °C
Activity [26]: inactive
SMILES: CC(C)(C)c1cc(/C=N/NC(=N)N)c(O)c(/C=C2/C(=O)Nc3c2ccc2ccccc32)c1.Cl
Activity (Quadruplex DNA [3]): inactive
IC50 (U2OS [6]): 12.5 µM
IC50 (U2OS [8]): 2.06 µM
Activity (U2OS [9]): Active
IC50 (HeLa [10]): 3.94 µM
Activity (Quadruplex DNA [11]): 16.4%
IC50 (HeLa [23]): 0.75 µM
Activity (Quadruplex DNA [24]): Active
Activity (Quadruplex DNA [27]): 15%
